# Reference: ChEMBL document CHEMBL3621164, “Discovery of Triazole CYP11B2 Inhibitors with in Vivo Activity in Rhesus Monkeys” (ACS Med Chem Lett, 2015)
# Target: T1, Cytochrome P450 11B2, mitochondrial (Rattus norvegicus, UniProt P30099)
# T1 sequence (P30099 whole entry): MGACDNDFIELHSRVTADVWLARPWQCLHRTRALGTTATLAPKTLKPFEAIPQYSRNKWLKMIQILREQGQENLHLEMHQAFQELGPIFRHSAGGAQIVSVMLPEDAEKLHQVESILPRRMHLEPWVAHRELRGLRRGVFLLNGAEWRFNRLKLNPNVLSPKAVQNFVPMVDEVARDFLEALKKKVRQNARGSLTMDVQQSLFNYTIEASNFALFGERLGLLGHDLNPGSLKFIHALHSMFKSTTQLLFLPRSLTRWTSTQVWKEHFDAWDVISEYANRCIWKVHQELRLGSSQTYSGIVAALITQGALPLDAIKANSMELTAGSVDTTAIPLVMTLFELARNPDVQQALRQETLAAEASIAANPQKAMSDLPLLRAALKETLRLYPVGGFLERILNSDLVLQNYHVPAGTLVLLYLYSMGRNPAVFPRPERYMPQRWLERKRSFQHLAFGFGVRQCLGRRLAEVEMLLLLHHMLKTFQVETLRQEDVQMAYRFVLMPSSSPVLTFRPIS
# Assay: Inhibition of rat CYP11B2 expressed in V79 cells assessed as aldosterone level after 3 hrs by HTRF assay in presence of 500 nM 11-deoxycorticosterone
# Assay type: cell-based
# Settings: v79, 3 h; call rule not given here
row,inhibition (INH),SMILES
1,Active,Cc1nnc2n1-c1ccc(-c3cncc(C(C)(C)O)c3)cc1CC2
2,Active,COC(C)(C)c1cncc(-c2ccc3c(c2)CCc2nnc(C)n2-3)c1

# Test system: not listed separately
# Assay: Inhibition of rhesus monkey CYP11B2 expressed in V79 cells assessed as aldosterone level after 3 hrs by HTRF assay in presence of 125 nM 11-deoxycorticosterone
# Assay type: cell-based
# Settings: Macaca mulatta, V79, 3 h
row,IC50,SMILES
1,34 nM,Cc1nnc2n1-c1ccc(-c3cncc(C(C)(C)O)c3)cc1CC2
2,3 nM,COC(C)(C)c1cncc(-c2ccc3c(c2)CCc2nnc(C)n2-3)c1

# Target: T2, CYP11B1 (Homo sapiens, UniProt P15538)
# T2 sequence (P15538 whole entry): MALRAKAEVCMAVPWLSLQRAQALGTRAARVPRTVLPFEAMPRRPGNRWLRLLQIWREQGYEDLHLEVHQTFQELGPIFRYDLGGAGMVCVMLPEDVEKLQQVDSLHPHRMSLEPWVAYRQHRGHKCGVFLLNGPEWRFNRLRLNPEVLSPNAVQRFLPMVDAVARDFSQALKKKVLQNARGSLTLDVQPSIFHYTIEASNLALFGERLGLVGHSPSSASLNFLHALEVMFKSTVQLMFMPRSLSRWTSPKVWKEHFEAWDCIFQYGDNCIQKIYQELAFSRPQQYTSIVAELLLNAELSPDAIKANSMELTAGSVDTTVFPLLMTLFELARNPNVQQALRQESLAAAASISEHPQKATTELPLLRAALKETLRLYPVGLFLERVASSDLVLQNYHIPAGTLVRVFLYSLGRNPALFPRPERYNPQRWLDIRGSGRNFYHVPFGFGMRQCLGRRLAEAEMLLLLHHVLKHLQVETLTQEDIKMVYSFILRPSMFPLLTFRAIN
# Assay: (§1) Inhibition of human CYP11B1 expressed in V79 cells assessed as cortisol level after 3 hrs by HTRF assay in presence of 250 nM 11-deoxycortisol
# Assay type: cell-based
# Settings: human, V79 cells expressing human CYP11B1, probe 11-deoxycortisol (250 nM)
row,IC50 at 3 h,SMILES
1,407 nM,Cc1nnc2n1-c1ccc(-c3cncc4ccccc34)cc1CC2

# Target: T3, Cytochrome P450 11B1, mitochondrial (Homo sapiens, UniProt P15538)
# T3 sequence (P15538 whole entry): T2 sequence (P15538 whole entry)
# Assay: as §1
# Assay type: cell-based
# Settings: not given
row,SMILES,IC50
1,c1cncc(-c2ccc3c(c2)CCc2nncn2-3)c1,> 10000 nM
2,COC(=O)c1cncc(-c2ccc3c(c2)CCc2nnc(C)n2-3)c1,2200 nM
3,CNC(=O)c1cncc(-c2ccc3c(c2)CCc2nnc(C)n2-3)c1,> 8330 nM
4,Cc1nnc2n1-c1ccc(-c3cncc(S(C)(=O)=O)c3)cc1CC2,> 8330 nM
5,c1cncc(-c2ccc3c(c2)CCc2nnc(C4CC4)n2-3)c1,> 10000 nM
6,COC(C)(C)c1cncc(-c2ccc3c(c2)CCc2nnc(C)n2-3)c1,219 nM

# Second part, the compound after the results:
row,IC50,SMILES
1,> 8330 nM,C[C@@](O)(c1cncc(-c2ccc3c(c2)CCc2nnc(C(F)(F)F)n2-3)c1)C(F)(F)F
2,> 8330 nM,FC(F)(F)c1nnc2n1-c1ccc(-c3cccnc3)cc1CC2
3,> 8330 nM,Cc1nnc2n1-c1ccc(-c3cncc(C(C)(C)O)c3)cc1CC2

# Test system: not listed separately
# Assay: Intrinsic clearance in Sprague-Dawley rat liver microsomes by LC/MS method
# Assay type: ADME
# Settings: read-out: CLH
row,CLint scaled,SMILES
1,33 mL/min/kg,Cc1nnc2n1-c1ccc(-c3cncc4ccccc34)cc1CC2
2,< 20 mL/min/kg,Cc1nnc2n1-c1ccc(-c3cncc(C(C)(C)O)c3)cc1CC2
3,107 mL/min/kg,COC(C)(C)c1cncc(-c2ccc3c(c2)CCc2nnc(C)n2-3)c1

# Target: T4, Aromatase (Homo sapiens, UniProt P11511)
# T4 sequence (P11511 whole entry): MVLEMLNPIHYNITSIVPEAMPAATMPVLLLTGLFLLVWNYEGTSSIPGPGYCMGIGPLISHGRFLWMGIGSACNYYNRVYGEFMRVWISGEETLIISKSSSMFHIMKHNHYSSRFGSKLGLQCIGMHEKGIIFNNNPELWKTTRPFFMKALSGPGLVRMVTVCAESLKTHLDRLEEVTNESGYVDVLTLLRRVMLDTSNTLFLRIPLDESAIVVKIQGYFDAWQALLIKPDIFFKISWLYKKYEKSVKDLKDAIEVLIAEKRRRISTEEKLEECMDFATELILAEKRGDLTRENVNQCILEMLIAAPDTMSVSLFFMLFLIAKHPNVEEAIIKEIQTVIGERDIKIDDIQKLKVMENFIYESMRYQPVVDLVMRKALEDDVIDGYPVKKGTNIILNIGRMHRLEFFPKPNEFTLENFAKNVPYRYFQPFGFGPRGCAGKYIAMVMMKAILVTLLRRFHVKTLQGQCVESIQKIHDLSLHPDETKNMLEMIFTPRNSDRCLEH
# Assay: Inhibition of human CYP19
# Settings: not given
row,IC50,SMILES
1,> 10000 nM,COC(=O)c1cncc(-c2ccc3c(c2)CCc2nnc(C)n2-3)c1
2,11200 nM,COC(C)(C)c1cncc(-c2ccc3c(c2)CCc2nnc(C)n2-3)c1

# Target: T5, Steroid 17-alpha-hydroxylase/17,20 lyase (Homo sapiens, UniProt P05093)
# T5 sequence (P05093 whole entry): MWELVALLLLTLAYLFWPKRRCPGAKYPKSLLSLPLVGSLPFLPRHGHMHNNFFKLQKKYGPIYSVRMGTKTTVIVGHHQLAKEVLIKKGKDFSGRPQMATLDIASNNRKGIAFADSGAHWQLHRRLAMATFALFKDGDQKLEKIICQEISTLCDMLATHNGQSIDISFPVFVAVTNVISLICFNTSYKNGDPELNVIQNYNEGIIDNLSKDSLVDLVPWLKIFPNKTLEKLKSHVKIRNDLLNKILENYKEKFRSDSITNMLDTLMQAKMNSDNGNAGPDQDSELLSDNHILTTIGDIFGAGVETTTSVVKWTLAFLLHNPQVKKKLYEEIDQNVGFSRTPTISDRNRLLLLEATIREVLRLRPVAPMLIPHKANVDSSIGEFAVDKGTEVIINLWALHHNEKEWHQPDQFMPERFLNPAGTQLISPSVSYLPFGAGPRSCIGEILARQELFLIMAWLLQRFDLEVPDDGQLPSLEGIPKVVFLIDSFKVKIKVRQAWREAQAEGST
# Assay: Inhibition of human CYP17 expressed in COS7 cells assessed as DHEA level after 3 hrs by EIA assay in presence of 360 nM 17-hydroxypregnenolone
# Assay type: cell-based, COS-7
# Settings: not given
row,IC50,SMILES
1,> 10000 nM,COC(=O)c1cncc(-c2ccc3c(c2)CCc2nnc(C)n2-3)c1
2,> 10000 nM,COC(C)(C)c1cncc(-c2ccc3c(c2)CCc2nnc(C)n2-3)c1

# Test system: not listed separately
# Assay: Half life in Sprague-Dawley rat at 2 mg/kg, po administered through gavage by LC/MS/MS method
# Assay type: ADME, organism-based
# Settings: in vivo
row,half-life,SMILES
1,24 min,Cc1nnc2n1-c1ccc(-c3cncc4ccccc34)cc1CC2
2,90 min,Cc1nnc2n1-c1ccc(-c3cncc(C(C)(C)O)c3)cc1CC2
3,18 min,COC(C)(C)c1cncc(-c2ccc3c(c2)CCc2nnc(C)n2-3)c1

# Test system: not listed separately
# Assay: Oral bioavailability in Sprague-Dawley rat at 2 mg/kg administered through gavage
# Assay type: ADME, organism-based
# Settings: in vivo
row,bioavailability,SMILES
1,75%,Cc1nnc2n1-c1ccc(-c3cncc4ccccc34)cc1CC2
2,19%,Cc1nnc2n1-c1ccc(-c3cncc(C(C)(C)O)c3)cc1CC2
3,10%,COC(C)(C)c1cncc(-c2ccc3c(c2)CCc2nnc(C)n2-3)c1

# Test system: not listed separately
# Assay: Lipophilicity, log D of the compound by HPLC
# Assay type: physicochemical
# Settings: not given
# How it was run: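 Lipophilicity determined experimentally by HPLC.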
row,logD,SMILES
1,2.2,C[C@@](O)(c1cncc(-c2ccc3c(c2)CCc2nnc(C(F)(F)F)n2-3)c1)C(F)(F)F
2,0.6,Cc1nnc2n1-c1ccc(-c3cncc(C(C)(C)O)c3)cc1CC2

# Target: T6, Cytochrome P450 11B2, mitochondrial (Homo sapiens, UniProt P19099)
# T6 sequence (P19099 whole entry): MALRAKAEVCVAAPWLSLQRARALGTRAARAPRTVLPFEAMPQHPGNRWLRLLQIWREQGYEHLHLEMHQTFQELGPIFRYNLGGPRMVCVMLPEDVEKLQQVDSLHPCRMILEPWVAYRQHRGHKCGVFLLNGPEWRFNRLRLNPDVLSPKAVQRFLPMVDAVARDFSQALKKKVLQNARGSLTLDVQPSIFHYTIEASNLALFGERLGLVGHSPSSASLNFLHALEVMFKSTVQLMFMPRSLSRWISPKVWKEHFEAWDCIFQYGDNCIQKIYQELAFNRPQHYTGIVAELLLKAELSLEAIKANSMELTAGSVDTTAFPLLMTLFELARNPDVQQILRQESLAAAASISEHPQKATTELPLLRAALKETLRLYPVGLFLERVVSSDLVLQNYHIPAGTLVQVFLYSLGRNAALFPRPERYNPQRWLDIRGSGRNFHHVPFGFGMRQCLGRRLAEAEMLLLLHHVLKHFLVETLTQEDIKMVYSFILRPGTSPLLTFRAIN
# Assay: Inhibition of human CYP11B2 expressed in V79 cells assessed as aldosterone level after 3 hrs by HTRF assay in presence of 125 nM 11-deoxycorticosterone
# Assay type: cell-based
# Settings: not given
row,SMILES,IC50
1,c1cncc(-c2ccc3c(c2)CCc2nncn2-3)c1,300 nM
2,COC(=O)c1cncc(-c2ccc3c(c2)CCc2nnc(C)n2-3)c1,58 nM
3,Cc1nnc2n1-c1ccc(-c3cncc4ccccc34)cc1CC2,5 nM
4,CNC(=O)c1cncc(-c2ccc3c(c2)CCc2nnc(C)n2-3)c1,> 8330 nM
5,Cc1nnc2n1-c1ccc(-c3cncc(S(C)(=O)=O)c3)cc1CC2,> 8330 nM
6,c1cncc(-c2ccc3c(c2)CCc2nnc(C4CC4)n2-3)c1,487 nM
7,COC(C)(C)c1cncc(-c2ccc3c(c2)CCc2nnc(C)n2-3)c1,19 nM

# Next, values leading:
row,IC50,SMILES
1,476 nM,C[C@@](O)(c1cncc(-c2ccc3c(c2)CCc2nnc(C(F)(F)F)n2-3)c1)C(F)(F)F
2,506 nM,FC(F)(F)c1nnc2n1-c1ccc(-c3cccnc3)cc1CC2
3,283 nM,Cc1nnc2n1-c1ccc(-c3cncc(C(C)(C)O)c3)cc1CC2

# Test system: not listed separately
# Assay: Plasma clearance in Sprague-Dawley rat at 2 mg/kg, po administered through gavage by LC/MS/MS method
# Assay type: ADME, organism-based
# Settings: not given
row,CL/F,SMILES
1,150 mL/min/kg,Cc1nnc2n1-c1ccc(-c3cncc4ccccc34)cc1CC2
2,50 mL/min/kg,Cc1nnc2n1-c1ccc(-c3cncc(C(C)(C)O)c3)cc1CC2
3,177 mL/min/kg,COC(C)(C)c1cncc(-c2ccc3c(c2)CCc2nnc(C)n2-3)c1

# Organism: Homo sapiens
# Assay: Selectivity index, ratio IC50 for human CYP11B1 to IC50 for human CYP11B2
# Settings: not given
# How it was run: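 Ratio of human CYP11B1 IC50 to human CYP11B2 IC50; each IC50 calculated from n ≥ 2 determinations.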
row,SMILES,Ratio IC50
1,c1cncc(-c2ccc3c(c2)CCc2nncn2-3)c1,> 33
2,c1cncc(-c2ccc3c(c2)CCc2nnc(C4CC4)n2-3)c1,> 21

# The next lines start with the values.
row,Ratio IC50,SMILES
1,> 18,C[C@@](O)(c1cncc(-c2ccc3c(c2)CCc2nnc(C(F)(F)F)n2-3)c1)C(F)(F)F
2,> 16,FC(F)(F)c1nnc2n1-c1ccc(-c3cccnc3)cc1CC2
3,> 29,Cc1nnc2n1-c1ccc(-c3cncc(C(C)(C)O)c3)cc1CC2

# Target: Cytochrome P450 3A4 (Homo sapiens, UniProt P08684)
# Assay: Inhibition of human CYP3A4
# Assay type: ADME
# Settings: not given
# Sequence of Cytochrome P450 3A4 (P08684 whole entry): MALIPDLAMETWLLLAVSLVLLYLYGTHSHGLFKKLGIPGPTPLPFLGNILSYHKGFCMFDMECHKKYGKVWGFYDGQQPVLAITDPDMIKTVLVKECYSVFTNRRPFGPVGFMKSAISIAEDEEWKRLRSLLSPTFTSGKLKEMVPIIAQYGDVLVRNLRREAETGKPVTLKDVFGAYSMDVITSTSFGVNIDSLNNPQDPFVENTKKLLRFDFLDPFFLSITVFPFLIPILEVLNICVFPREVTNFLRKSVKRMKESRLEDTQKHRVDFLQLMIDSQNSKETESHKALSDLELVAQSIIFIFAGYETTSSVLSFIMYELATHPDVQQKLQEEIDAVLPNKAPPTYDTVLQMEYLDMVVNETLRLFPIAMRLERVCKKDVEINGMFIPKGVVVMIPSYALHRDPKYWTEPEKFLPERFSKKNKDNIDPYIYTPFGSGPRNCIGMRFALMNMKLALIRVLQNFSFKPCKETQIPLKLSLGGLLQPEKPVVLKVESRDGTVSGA
row,IC50,SMILES
1,> 50000 nM,COC(=O)c1cncc(-c2ccc3c(c2)CCc2nnc(C)n2-3)c1
2,> 50000 nM,COC(C)(C)c1cncc(-c2ccc3c(c2)CCc2nnc(C)n2-3)c1

# Test system: Rattus norvegicus
# Assay: Dose normalized AUC in Sprague-Dawley rat at 2 mg/kg, po administered through gavage
# Assay type: ADME, organism-based
# Settings: in vivo
row,AUC/dose,SMILES
1,0.27 µM·kg·h/mg,Cc1nnc2n1-c1ccc(-c3cncc4ccccc34)cc1CC2
2,0.19 µM·kg·h/mg,Cc1nnc2n1-c1ccc(-c3cncc(C(C)(C)O)c3)cc1CC2
3,0.03 µM·kg·h/mg,COC(C)(C)c1cncc(-c2ccc3c(c2)CCc2nnc(C)n2-3)c1
